Data on 19 compounds can be found in ChEMBL document CHEMBL2407055, “4-Substituted 2-Hydroxyisoquinoline-1,3(2H,4H)-diones as a Novel Class of HIV-1 Integrase Inhibitors” (ACS Med Chem Lett, 2013).

Converted amounts (≈) assume the structure as drawn.

In data set [1] the target is T1, Human immunodeficiency virus type 1 integrase (Human immunodeficiency virus 1, UniProt Q7ZJM1). As to the kind of experiment: Inhibition of HIV1 integrase overall inhibition using 5'-digoxigenin-labeled 5'-GACCCTTTTAGTCAGTGTGGAAAATCTCTAGCAGT-3' as substrate after 1 hr by ELISA. In general terms: In an ELISA, binding on a coated surface is turned into a signal by an enzyme label.

For data set [2], the target named is T1, Human immunodeficiency virus type 1 integrase. Briefly: Inhibition of strand transfer activity of HIV1 integrase using pre-cleaved oligonucleotide as substrate after 1 hr by ELISA.
Data set [3] can be described thus: Cytotoxicity against human MT4 cells by MTT assay. It is filed as cell-based. The method in brief: (§1)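 Anti-HIV-1 activity was measured in MT-4 cells. EC50 is the concentration that cuts HIV-1-induced cytopathic effect by 50%. CC50 is the concentration that lowers MT-4 cell viability by 50%. The therapeutic index is CC50/EC50.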
A short description of data set [4]: Therapeutic index, ratio of CC50 for human MT4 cells to EC50 for HIV1 3B. It is filed as cell-based. The conditions noted are these: read-out: Ratio CC50/EC50. The procedure, abridged:
as §1

The test system of data set [5] is Human immunodeficiency virus 1. Briefly: Antiviral activity against HIV1 3B infected in human MT4 cells assessed as inhibition of virus-induced cytopathic effect by MTT assay. It is filed as functional, organism-based. The conditions noted are these: Human immunodeficiency virus 1, 3B. The method in brief: as §1
(Protection from cytopathic effect is a common read-out in antiviral testing.)

Data set [6] has as its target Human immunodeficiency virus type 1 reverse transcriptase (Human immunodeficiency virus 1, UniProt Q72547). As to the kind of experiment: Inhibition of HIV1 recombinant reverse transcriptase RNase H activity after 10 mins. The procedure, abridged:
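In vitro assay of RT-associated RNase H function. IC50 is the concentration giving 50% inhibition of RNase H activity.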

The target in data set [7] is Human immunodeficiency virus type 1 integrase (Human immunodeficiency virus 1) (UniProt Q7ZJM1). Briefly: Ratio of IC50 for strand transfer activity of HIV1 integrase to IC50 for HIV1 integrase overall inhibition.
The target in data set [8] is T1, Human immunodeficiency virus type 1 integrase. As to the kind of experiment: Inhibition of 3'-processing activity of HIV1 integrase using 32P-5'-TGTGGAAAATCTCTAGCAGT-3' and 5'-ACTGCTAGAGATTTTCCACA-3' as substrate after 1 hr by ELISA.
For data set [9] the target is unchanged. Briefly: Inhibition of HIV1 integrase binding to LEDGF.
Data set [10] is described as follows: Protein binding in human plasma. It counts as ADME, cell-free. The conditions noted are these: read-out: PPB.
The nature of data set [11]: Aqueous solubility of the compound in PBS at pH 7.4. It is filed as physicochemical.
Data set [12] in a line: n-octanol-PBS partition coefficient, log D of the compound at pH 7.4. It counts as physicochemical.

Sequence of Human immunodeficiency virus type 1 integrase (Human immunodeficiency virus 1) (Q7ZJM1 as listed by the source): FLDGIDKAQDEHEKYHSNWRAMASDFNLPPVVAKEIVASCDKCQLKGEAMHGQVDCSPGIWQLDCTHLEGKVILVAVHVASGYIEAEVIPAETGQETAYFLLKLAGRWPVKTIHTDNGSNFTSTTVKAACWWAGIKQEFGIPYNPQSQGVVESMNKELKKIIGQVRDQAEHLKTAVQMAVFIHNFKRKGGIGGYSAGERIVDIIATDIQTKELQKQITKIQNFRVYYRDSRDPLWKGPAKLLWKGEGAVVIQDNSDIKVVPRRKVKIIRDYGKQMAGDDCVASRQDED
T1 sequence (Q7ZJM1 whole entry): as the sequence (Q7ZJM1 as listed by the source) above

The term IC50 denotes the concentration that inhibits the measured activity by half. As usually defined, the CC50 is the concentration at which the toxic effect on the cells reaches its halfway point. Higher therefore signals better tolerance by the cells. Usually EC50 stands for the concentration needed to bring the measured effect to its halfway point. As to `COc1ccc(CNC(=O)C2C(=O)N(O)C(=O)c3ccccc32)c(OC)c1` (stereo not given), the IC50 amounted to 0.035 µM in data set [1], 0.254 µM in data set [2] and 0.63 µM in data set [6]. In [3], this compound came in with a CC50 of 60.4 µM. In [4], the selectivity ratio was found to be 6.5. Moreover, the EC50 in data set [5] was 9.24 µM. Besides, the Ratio IC50 in data set [7] was found to be 10.

`O=C1NC(=O)C(C(=O)NCc2ccc(F)cc2)c2ccccc21` (stereo not given): the IC50 is 199 µM in [1] and 79 µM in [2]. In addition, the CC50 in data set [3] is > 250 µM. The EC50 in data set [5] was > 250 µM.

Regarding `O=C(NCCc1ccc(O)c(O)c1)C1C(=O)N(O)C(=O)c2ccccc21` (stereo not given), the IC50 in data set [1] stood at 0.673 µM; in [2], 0.296 µM; in [6], 0.13 µM. Also, in data set [3], the CC50 was 63 µM. Moreover, the EC50 in [5] was > 63 µM.

Regarding `CN1C(=O)c2ccccc2C(C(=O)NCc2ccc(F)cc2)C1=O` (stereo not given), the IC50 in data set [1] and in data set [2] was > 250 µM each time. Also, the CC50 in data set [3] was > 250 µM. In addition, in [5], the EC50 was > 250 µM.

As for `O=C(NCc1ccc(O)cc1O)C1C(=O)N(O)C(=O)c2ccccc21` (stereo not given), the 50% inhibitory concentration (IC50) is 0.035 µM in data set [1], 0.572 µM in data set [2], 2.35 µM in data set [8] and 0.52 µM in data set [6]. Further, the CC50 in data set [3] was > 125 µM. The selectivity ratio in data set [4] was > 16. Further, the EC50 in [5] was 7.94 µM. In addition, in [7], the Ratio IC50 is 10.

For the compound `Cc1ccc(CNC(=O)C2C(=O)N(O)C(=O)c3ccccc32)cc1` (stereo not given), the figures for the IC50 in data set [1], in data set [2] and in data set [6] were 0.076 µM, 0.084 µM and 14 µM, respectively. The CC50 in data set [3] is > 125 µM. In addition, the selectivity ratio in [4] was > 22. Further, the EC50 in data set [5] was found to be 5.7 µM.

In the case of `CN(C(=O)C1C(=O)N(O)C(=O)c2ccccc21)c1ccccc1` (stereo not given), the IC50 in data set [1] was determined as 5.21 µM; in [2], 5.6 µM. For the same compound, in [3], it took 107 µM to reach half-maximal cytotoxicity (CC50). In addition, the EC50 in data set [5] is > 107 µM.

As to `COc1ccc(NC(=O)C2C(=O)N(O)C(=O)c3ccccc32)cc1Cl` (stereo not given), the IC50 came to 0.02 µM in [1], 0.277 µM in data set [2], 1.58 µM in data set [8] and 16.6 µM in data set [6]. In data set [3], this compound came in with a 50% cytotoxic concentration (CC50) of 12.3 µM. Besides, the selectivity ratio in data set [4] was 3.7. Moreover, the EC50 in [5] worked out at 3.34 µM. Further, the Ratio IC50 in [7] is 10.

Turning to `Cc1nnc(C(=O)NC(C)(C)c2nc(C(=O)NCc3ccc(F)cc3)c(O)c(=O)n2C)o1`, the CC50 in [3] was > 8 µM.

Take `O=C(NCc1ccccc1)C1C(=O)N(O)C(=O)c2ccccc21` (stereo not given): the IC50 stood at 0.08 µM in [1] and 0.03 µM in data set [2]. In data set [3], this compound yielded a CC50 of 130 µM. Also, in data set [4], the selectivity ratio was determined as 41.7. Besides, the EC50 in data set [5] turned out to be 3.12 µM.

Consider `O=C(Nc1ccc(F)cc1)C1C(=O)N(O)C(=O)c2ccccc21` (stereo not given), for which the results for the IC50 in data set [1] and in data set [2] were 0.8 µM and 1.12 µM, respectively. This compound also showed a CC50 in data set [3] of 114 µM. Also, the selectivity ratio in [4] worked out at 65.4. The EC50 in data set [5] was 1.75 µM.

Consider `O=C(NCCc1ccc(F)cc1)C1C(=O)N(O)C(=O)c2ccccc21` (stereo not given), for which the IC50 was 0.03 µM in data set [1] and 0.2 µM in data set [2]. Besides, the CC50 in data set [3] is 124 µM. Also, in data set [4], the selectivity ratio was determined as 24. The concentration giving a half-maximal response (EC50) in data set [5] amounted to 5.08 µM.

Turning to `COc1ccc(CCNC(=O)C2C(=O)N(O)C(=O)c3ccccc32)cc1OC` (stereo not given), the results for the IC50 in data set [1], in [2] and in data set [6] were 0.495 µM, 0.126 µM and 3.85 µM, respectively. Also, the CC50 in data set [3] is > 125 µM. Moreover, the selectivity ratio in [4] is > 1.8. Moreover, the EC50 in data set [5] was 70.8 µM.

As to `COc1ccc(CNC(=O)C2C(=O)N(O)C(=O)c3ccccc32)cc1OC` (stereo not given), the IC50 was 0.235 µM in [1] and 0.307 µM in data set [2]. Also, in data set [3], the CC50 amounted to 125 µM. For the same compound, the EC50 in data set [5] was > 125 µM.

`COc1ccc(CNC(=O)C2C(=O)N(O)C(=O)c3ccccc32)cc1` (stereo not given): the IC50 is 1.19 µM in data set [1] and 1.03 µM in data set [2]. This compound displayed a CC50 in [3] of 118 µM. In addition, the selectivity ratio in [4] was 6.7. Further, the EC50 in data set [5] turned out to be 17.6 µM.

Consider `O=C(NCc1ccc(O)c(O)c1)C1C(=O)N(O)C(=O)c2ccccc21` (stereo not given), for which the values for the IC50 in data set [1], in data set [2] and in data set [6] were 0.205 µM, 0.258 µM and 0.9 µM, respectively. Moreover, the midpoint of cytotoxicity in data set [3], the CC50, lay at 11 µM. Moreover, in data set [5], the EC50 was > 11 µM.

Broadly, the solubility is the concentration that dissolves in the medium under given conditions. The low end stands for little dissolved substance, the high end for much dissolved substance. The logD is lipophilicity at a set pH, counting ionised and neutral species. A lower logD goes with a more hydrophilic compound. Take `O=C(NCc1ccc(F)cc1)C1C(=O)N(O)C(=O)c2ccccc21` (stereo not given): the IC50 in [1] is 0.056 µM; in data set [2], 0.099 µM; in data set [8] it was 0.06 µM; in data set [9], > 100 µM; in [6] it was 0.36 µM. The compound also showed a CC50 in [3] of 202 µM. Moreover, the selectivity ratio in [4] is 86.3. For the same compound, in [5], the EC50 was found to be 2.34 µM. The fraction unbound in data set [10] stood at 0.001. In data set [11], this compound displayed a solubility of 190 µM (≈ 62.4 µg/mL). Further, the logD in data set [12] amounted to 0.56.

For `O=C(Nc1cccc(F)c1)C1C(=O)N(O)C(=O)c2ccccc21` (stereo not given), the IC50 in data set [1] stood at 0.01 µM; in data set [2] it was 0.11 µM; in [6], 7.31 µM. The compound further returned a CC50 in [3] of 64 µM. Moreover, the selectivity ratio in data set [4] amounted to 25.9. Further, in [5], the EC50 amounted to 2.47 µM. In addition, the Ratio IC50 in data set [7] was 10.

With `O=C(Nc1ccccc1)C1C(=O)N(O)C(=O)c2ccccc21` (stereo not given), the IC50 in data set [1] stood at 0.31 µM; in data set [2] it was 0.73 µM. In addition, the CC50 in data set [3] is 106 µM. For the same compound, in data set [4], the selectivity ratio was 21.3. For the same compound, the EC50 in data set [5] came out at 4.95 µM.
